Published values of several laboratories.
Each line is one published result; the experiments were not run side by side.
Target: Rho-associated protein kinase 1 (ROCK1, Homo sapiens, UniProt Q13464)

SMILES | assay | conditions | measurement | value
COc1ccc2c(c1)O[C@@H](c1ccc(OC)c(OC)c1)C[C@H]2NC(=O)C1(c2ccc3c(c2)OC(F)(F)O3)CC1 | cell-free assay, competition with immobilised ligand | 1 µM | remaining binding | 89%
Cn1cncc1C1=CN(c2ncnc3[nH]cnc23)CCS1 | enzyme activity, inhibitor, radiometric | 50 nM | inhibition | 27%
Cc1c[nH]c2nccc(Oc3c(F)cc(Nc4cc(Cl)nc(N)n4)cc3F)c12 | cell-free assay, competition with immobilised ligand | 0.1 µM | remaining binding | 0.6%
CC(C)(O)[C@H]1CC[C@H](Nc2ccc3ncc(-c4cccc(C(F)(F)F)c4)n3n2)CC1 | enzyme activity, inhibitor | 1 µM | remaining activity | 94%
CN1CCN(c2cnc3c(C4CCN(C(=O)c5ccc(OC(F)(F)F)cc5N)CC4)ncnc3c2)CC1 | cell-free assay, competition with immobilised ligand | 1 µM | remaining binding | 100%
CNC(=O)c1cc(Oc2ccc(NC(=O)Nc3ccc(Cl)c(C(F)(F)F)c3)cc2)ccn1 | enzyme activity, inhibitor | 0.3 µM | inhibition | 0%
Cc1ccc(NC(=O)c2ccc(C)c(C(F)(F)F)c2)cc1C#Cc1nn(C2CCC(O)CC2)c2ncnc(N)c12 (centres unmarked) | cell-free assay | 10 µM | remaining signal | 126%
CC(C)(C)c1nc(-c2cccc(NS(=O)(=O)c3c(F)cccc3F)c2F)c(-c2ccnc(N)n2)s1 | enzyme activity, inhibitor, radiometric | 1 µM | remaining activity | 104%
COc1cc(-c2cn(C3CCc4ccccc4N(CC(F)(F)F)C3=O)nn2)ccc1-n1ccc(C)n1 (centres unmarked) | cell-free assay, competition with immobilised ligand | 1 µM | remaining binding | 100%
COc1cc2ncnc(Nc3ccc(Oc4ccccc4)c(C)c3C)c2cc1OC | enzyme activity, inhibitor | 1 µM | inhibition | -12%
CC(=O)N1CCC(c2ccc(C(=O)NC(=N)N)cc2C(F)(F)F)CC1 | cell-free assay, competition with immobilised ligand | 1 µM | remaining binding | 87%
CCCOc1ccc(OC)c(F)c1C(=O)c1ccc(C(=O)N[C@@H]2CNC[C@H]2NC(=O)c2ccc3[nH]ncc3c2)cc1 | enzyme activity, inhibitor | 10 µM | remaining activity | 8%
Cc1ccc(Nc2nccc(N(C)c3ccc4c(C)n(C)nc4c3)n2)cc1S(N)(=O)=O | enzyme activity, inhibitor | 0.3 µM | inhibition | -1%
CC/C(=N\NC(=O)C(C)Nc1ccccc1)c1ccc(O)c(C)c1O (centres unmarked) | enzyme activity, inhibitor | 0.1 µM | inhibition | 18.5%
O=S(=O)(c1cccc2cnccc12)N1CCCNCC1 | cell-free assay | 0.5 µM | remaining signal | 60.2%
O=C1NC(c2ccccn2)Sc2ccccc21 (centres unmarked) | cell-free assay, competition with immobilised ligand | 1 µM | remaining binding | 82%
CCN(CC)c1ccc(C2=NNC(=O)CC2C)cc1[N+](=O)[O-] (centres unmarked) | enzyme activity, inhibitor | 10 µM | remaining activity | 109%
C[C@@H](N)[C@H]1CC[C@H](C(=O)Nc2ccncc2)CC1 | cell-free assay | 0.5 µM | remaining signal | 31.5%
CN(C)C(=O)Cn1cc(-c2nc(C3(c4ccc(-c5cnc(N)nc5)cc4)CC3)no2)cn1 | cell-free assay, competition with immobilised ligand | 1 µM | remaining binding | 83%
CCN(CC)CCNC(=O)c1c(C)[nH]c(/C=C2\C(=O)Nc3ccc(F)cc32)c1C | enzyme activity, inhibitor | 10 µM | inhibition | 26%
Cc1ccc(C(=O)Nc2ccc(CN3CCN(C)CC3)c(C(F)(F)F)c2)cc1C#Cc1cnc2cccnn12 | enzyme activity, inhibitor | 23.5 nM | remaining activity | 79%
CN(C)c1ncnc(-c2ccc3nc(Nc4cc(CN5CCN(C(=O)CC(F)(F)F)CC5)ccn4)[nH]c3c2)c1Cl | cell-free assay, competition with immobilised ligand | 1 µM | remaining binding | 100%
O=C1Nc2ccc(Cl)cc2C1=Cc1cc(Cl)c(O)c(Cl)c1 | cell-free assay | 0.5 µM | remaining signal | 93.2%
CCCCNc1ncc2c(-c3ccc(F)cc3)nn(C[C@H]3CC[C@H](N)CC3)c2n1 | target engagement in cells, inhibitor, chemoproteomics | 20 mM | inhibition | 54.3%
CN(C)C1CCN(CC#Cc2nn(C3CCCC3)c3nc(NCc4ccccc4)ncc23)C1 (centres unmarked) | enzyme activity, inhibitor, FRET | 1 µM | inhibition | -1%
CCCS(=O)(=O)Nc1ccc(F)c(C(=O)c2c[nH]c3ncc(-c4ccc(Cl)cc4)cc23)c1F | enzyme activity, inhibitor | 1 µM | inhibition | < 10%
COc1cccc2c(NCc3ccccc3)nc(-n3c(N)nc4ccccc43)nc12 | target engagement in cells, inhibitor, chemoproteomics | 20 mM | inhibition | 2.2%
O=C(Nc1cnn(-c2csc(C(=O)NC3COC3)c2)c1)Nc1c(F)cccc1Cl | enzyme activity, inhibitor | 5 µM | remaining activity | 78.2%
Cc1cc(NC(=O)c2cccc3cc(-c4cccc5[nH]nc(N)c45)ccc23)ccc1F | enzyme activity, inhibitor | 0.1 µM | activity vs control | 110%
